Bioassay records as filed in PubChem BioAssay.
CHOP UPR activ: activators of apoptotic arm of unfolded protein response (CHOP); CHO-CHOP luciferase reporter, UPR activation, luminescence; percent of tunicamycin response over DMSO baseline; activation, % at 10 µM; 0.34% of 330,000 active;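 active = at 10 µM dose, activation of 40% or more, normalized to positive control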
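Test system: CHO CHOP reporter cells. Input: 500 CHO-CHOP cells per well. Medium: F12 with 10% FBS. Technique: luciferase luminescence. Measure: percent activation relative to tunicamycin control. Dosing: 10 µM compound, 0.5% DMSO. Timing: 16-18 h cell attachment, then 6 h compound exposure, 37 °C.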
Granule exo inh: blocks lytic granule exocytosis; 0.66% of 360,000 active; TALL-104 LAMP-1 surface exposure, flow cytometry; cells stimulated with thapsigargin and PMA; inhibition, % at 10 µM;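 active = inhibition above about 55%, limit read from the data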
ABHD5 PLIN5 PPI: blocks binding of human ABHD5 to perilipin-5 | Split G. princeps luciferase complementation, luminescence, 4 h | 0.78% of 360,000 active | inhibition, % at 4 µM | AID 602281 | Q00G26+Q8WTS1;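 active = inhibition above the mean inhibition across every tested compound plus 3 SD, cut at about 22% in these data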
Mdm2-MdmX inh: inhibitors of human Mdm2/MdmX interaction; AID 485346; SaOS-2 split-luciferase Mdm2/MdmX complementation, luminescence; 3% of 330,000 active; O15151+Q00987; inhibition, % at 8 µM;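 active = inhibition of at least 50% at 8 µM in the primary screen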
UPR XBP1 act: activators of adaptive arm of unfolded protein response (XBP1); AID 463104; activation, % at 20 µM; 0.33% of 330,000 active; CHO-XBP1 luciferase reporter, IRE1-XBP1 UPR activation, luminescence; percent of tunicamycin response, DMSO as zero;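 active = versus positive control, 20 µM dose yields 30% or more activation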
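Material: IRE1-XBP1 luciferase reporter CHO line / Quantity: one thousand reporter cells per well / Buffer or medium: F12 with 10% serum / Compound: 20 µM single concentration, DMSO 1% / Times: 6 h treatment, 37 °C / Detection: Steady-Glo luciferase glow luminescence, 10 min after reagent addition / Benchmarks: tunicamycin high, DMSO low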
Mdm2 MdmX conf: human Mdm2/MdmX binding inhibition, confirmed | inhibition, % at 8 µM | luminescent assay | shares compounds with Mdm2-MdmX inh | 55% of 10,000 active; in the data active = inhibition above about 40%
FLuc counter: counter-screen for Mdm2/MdmX inhibitors: full-length luciferase; shares compounds with Mdm2-MdmX inh; SaOS-2 full-length luciferase counterscreen, luminescence; inhibition, % at 8 µM; 77% of 6,200 active;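 active = mean inhibition at 8 µM reaching about 37%, which flags the compound as non-specific, limit read from the data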;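 also: p53-null SaOS-2 cells with luciferase driven by a doxycycline-inducible promoter; compound on cells about two nights before reading with doxycycline added after day one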
Large screens that a line does not name were inactive (follow-up assays come after a bar, where shown). Only some compounds are listed: those with a hit (about 4% of all), similar ones and a draw of the others.

O=C(c1ccccc1F)N1CCCC(C(=O)N2CCN(c3ccccc3)CC2)C1 (centres undefined)	none
CCCc1sc(N/N=C/c2ccccn2)nc1-c1ccc(Br)cc1	Mdm2-MdmX inh 74.8 | Mdm2 MdmX conf inactive
CCOC(=O)C1CCN(C(=O)CSc2ccc(Cl)cc2)CC1	none
Cc1ccc(C2CC(=O)C(C=NCCN3CCN(C(=S)Nc4ccc(F)cc4)CC3)=C(O)C2)cc1 (centres undefined)	none
Cc1cc(/C=C2/SC(=S)N(c3cccc(C(F)(F)F)c3)C2=O)c(C)n1-c1cccnc1	none
COc1ccccc1NC(=O)COC(=O)c1ccccc1OCC(=O)Nc1ccc(SC(F)F)cc1	none
Cc1ccc(Nc2cc(C)nn2-c2nc(C)cc(=O)[nH]2)cc1	CHOP UPR activ 190, Mdm2-MdmX inh 98 | Mdm2 MdmX conf 100 | FLuc counter inactive
C=C1C(=O)C=C2CN(C(=O)c3ccccc3)[C@@](Cc3ccc(F)cc3)(C(=O)OC)[C@@H]12	ABHD5 PLIN5 PPI 75, Mdm2-MdmX inh 100 | Mdm2 MdmX conf 100 | FLuc counter inactive
COc1cc2ccccc2cc1C(=O)N/N=C/c1ccc2c(c1)OCO2	Mdm2-MdmX inh 50.9 | Mdm2 MdmX conf 70.5 | FLuc counter 53.4
Cc1ccc(C)c(N2CCN(CCCNC(=O)CCn3c(=O)c4cccn4c4cccnc43)CC2)c1	none
COc1ccc([C@H]2CC(=O)C=C(c3ccc(Br)c4ccccc34)C2)cc1	none
COc1ccc(/C=N/NC(=O)c2ccoc2C)cc1COc1c(C)cccc1C	Mdm2-MdmX inh 75.5 | Mdm2 MdmX conf inactive
O=C(CCCN1C(=O)/C(=C/c2ccccc2Cl)SC1=S)N1CCCC1	Mdm2-MdmX inh 76 | Mdm2 MdmX conf inactive
CCOC(=O)c1c(C)nc2sc3c(=O)n(-c4ccc(C(C)=O)cc4)nnc3c2c1-c1ccc(Cl)cc1	Mdm2-MdmX inh 71.8 | Mdm2 MdmX conf 49.5 | FLuc counter 49.2
COCCn1c(SCC(=O)NCC(c2ccccc2)N(C)C)nc2sc3c(c2c1=O)CCC3 (centres undefined)	none (no result: CHOP UPR activ, Mdm2-MdmX inh, UPR XBP1 act)
CC1=C(C(=O)OCc2ccccc2)C(/C=C/c2ccccc2)NC(=S)N1 (centres undefined)	none
COc1ccc2c(c1)C(=O)[C@H](O)[C@@H](c1ccc(OC)c(Br)c1)O2	Mdm2-MdmX inh 70.7 (no result: Granule exo inh, ABHD5 PLIN5 PPI) | Mdm2 MdmX conf inactive
COc1ccc(/C=C/C(=O)NCCc2ccc(OC)c(OC)c2)cc1	none
O=S(=O)(Nc1cccnc1)c1cccnc1	none (no result: CHOP UPR activ, Mdm2-MdmX inh, UPR XBP1 act)
COc1ccccc1C(=O)N/N=C/c1ccc2c(c1)OCO2	none
CCOc1ccc(-n2nnc3c(=O)n(CC(=O)Nc4cc(C)on4)cnc32)cc1	Mdm2-MdmX inh 55.7 | Mdm2 MdmX conf inactive
O=C(NCC1CCCO1)c1cccc2c1C(=O)c1ccc(N3CCC(Cc4ccccc4)CC3)cc1S2(=O)=O (centres undefined)	Mdm2-MdmX inh 54 | Mdm2 MdmX conf inactive
COc1ccc(/C=N/NC(=O)c2ccc(O)cc2)cc1CN1CCCc2ccccc21	none
Cc1cccc(NC(=O)CNC(=O)Cn2ncc(Cl)c(Cl)c2=O)c1C	Mdm2-MdmX inh 100.2 | Mdm2 MdmX conf 56.0 | FLuc counter 51.9
C1CCC(C(CC2CCCCN2)C2CCCCC2)CC1 (centres undefined)	Mdm2-MdmX inh 100 | Mdm2 MdmX conf 99 | FLuc counter inactive
Cc1ccc(Sc2c(C=O)c3ccccc3n2C)cc1	Mdm2-MdmX inh 81 | Mdm2 MdmX conf 71 | FLuc counter 53
CC1CCN(c2ccc3c(c2)S(=O)(=O)c2cccc(C(=O)NC[C@@H]4CCCO4)c2C3=O)CC1	none
O=C(CC(=O)Nc1ccc(F)cc1F)Nc1ccc(F)cc1F	none
O=C(CCC1N=C2c3ccccc3N=C(SCc3ccccc3Cl)N2C1=O)NCc1ccco1 (centres undefined)	none
COc1ccc(OC)c(NC(=O)Nc2nnc([C@H]3C[C@H](O)[C@@H](CO)O3)s2)c1	none (no result: CHOP UPR activ, Mdm2-MdmX inh, UPR XBP1 act)
N#CC(C#SN)=C1CCCCC1	none
CC1=CC(C)(C)N(S(=O)(=O)c2ccc(C)cc2)c2cc(C)ccc21	Mdm2-MdmX inh 54 | Mdm2 MdmX conf 69 | FLuc counter 122
COc1ccc(C2c3[nH]c4ccccc4c3C[C@H]3C(=O)N(C4CCN(Cc5ccccc5)CC4)CC(=O)N23)c(OC)c1 (some centres undefined)	none
